Assay outcomes from PubChem BioAssay.
ALR H2O2 inh = inhibitors of human ALR sulfhydryl oxidase, primary screen, biochemical, H2O2 detection, HRP-luminol luminescence, single point | FAD-linked sulfhydryl oxidase ALR (Homo sapiens), P55789 | purified ALR, DTT oxidation | inhibition, % (test concentration not listed) | 290,000 tested, 3.8% active;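 active = mean replicate inhibition above about 79%, with every replicate also reaching it, limit read from the data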
Target sequence (P55789 whole entry, looked up): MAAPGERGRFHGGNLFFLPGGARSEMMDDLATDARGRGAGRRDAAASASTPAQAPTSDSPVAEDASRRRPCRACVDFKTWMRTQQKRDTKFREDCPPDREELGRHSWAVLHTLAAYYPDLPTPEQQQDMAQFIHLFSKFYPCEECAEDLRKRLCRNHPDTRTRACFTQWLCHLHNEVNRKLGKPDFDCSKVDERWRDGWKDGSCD
HCV core dimer = inhibitors of HCV core protein dimerization, primary screen, biochemical, TR-FRET, high-throughput; TR-FRET GST/Flag-core106 dimerization, 1536-well; inhibition, % at 5 µM; 300,000 tested, 0.33% active;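 active = inhibition above the mean of all tested compounds plus 3 SD, set per screening campaign, cut at about 45% in these data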
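Material: Tagged HCV core106 pair (GST and Flag) | Amount: GST-core106 13.5 nM, Flag-core106 17 nM | Medium: KF-containing HEPES buffer, pH 7.45, DTT, CHAPS, BSA | Reagent: Eu donor and XL665 acceptor anti-tag antibodies | Schedule: 4 h at 22.5 °C | Technique: Time-resolved FRET, ex 340 nm, em 617 and 671 nm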
AI-2 QS mod = Vibrio harveyi AI-2 quorum sensing modulators, primary screen, JMH597 strain, luminescence/OD600 ratio; Vibrio harveyi JMH597 AI-2 luminescence/OD600 ratio, 9 h; hits give low values; strain lacks LuxN and CqsS sensors; 0 = neutral-control median; activity change, % at 7.5 µM; 300,000 tested, 0.4% active; in the data active = activity change below about -75%, passing the limit was not always enough;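 also: luminescence divided by OD600 gain over 9 h not by final OD600 alone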
PHOSPHO1 inh = PubChem AID 1565; Phosphoethanolamine/phosphocholine phosphatase (Homo sapiens), Q8TCT1; recombinant PHOSPHO1, absorbance phosphatase assay; inhibition, % at 13.3 µM; 290,000 tested, 1.1% active; in the data active = inhibition above about 60%
Target sequence (Q8TCT1 whole entry, looked up): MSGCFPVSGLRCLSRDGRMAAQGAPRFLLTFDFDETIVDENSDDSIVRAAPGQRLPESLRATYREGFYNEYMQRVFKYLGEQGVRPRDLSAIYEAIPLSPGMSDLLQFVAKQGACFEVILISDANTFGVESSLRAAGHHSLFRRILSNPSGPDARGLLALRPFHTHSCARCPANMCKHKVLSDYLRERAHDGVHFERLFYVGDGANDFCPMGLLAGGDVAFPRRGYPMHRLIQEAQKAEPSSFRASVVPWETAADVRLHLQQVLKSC
HSF1 activator = HSF-1 activators, primary screen, NIH3T3-HGL cells, MG132 stress, luminescence, single point; NIH3T3-HGL HSF-1 luciferase reporter, 8 h; 100% = twice DMSO control signal; 300,000 tested, 1.7% active; activation, % at 9 µM; AID 504408, 2011;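 active = mean replicate activation of at least 50% with a set share of replicates each reaching 50%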
HSF1 inhib = HSF1 inhibitors in luciferase reporter cells, primary screen, cell-based, NIH3T3, luminescence; activity change, negative = inhibition, % at 7.5 µM (by protocol); 300,000 tested, 0.77% active; NIH3T3-HGL HSE-luciferase, MG132-induced, luminescence 8 h; hits give low values;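 active = more than half of replicate wells show activity change below -50%, luminescence cut by over half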;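 also: luciferase reports HSF-1 transcriptional activity via heat shock element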
Hits are given with their value; n = inactive; u = inconclusive; x = no result given. Sampled rows, rich in hits. Any-hit rate of the full collection: about 6.8%.

SMILES | ALR H2O2 inh | HCV core dimer | AI-2 QS mod | PHOSPHO1 inh | HSF1 activator | HSF1 inhib
COc1ccc(-c2nc(CN3CCN(c4ncnc5ccccc45)CC3)c(C)o2)c(OC)c1 | x | n | n | 64 | n | n
CC(C)Oc1ccc(C(=O)O)cc1 | n | n | n | n | n | -88.8
CC(C)Cn1c(SCC(=O)Nc2cc(Cl)c(Cl)cc2Cl)nc(O)cc1=O | n | n | n | x | n | n
COc1cc(/C=C(\NC(=O)c2ccccc2)C(=O)Nc2nccs2)ccc1OC(C)=O | n | n | n | n | n | n
COP(=O)(OC)c1nc(-c2cccc3ccccc23)oc1NCc1ccccc1 | n | n | n | n | 87.4 | n
NNC(=O)c1cc(-c2ccc(N)cc2)nc2ccc(Br)cc12 | x | n | n | n | n | n
O=C(O)CC1(c2ccc(F)cc2)C2CC3CC(C2)CC1C3 (configuration not stated) | n | n | n | n | n | n
COc1ccc(C2SCC(=O)N2c2ccc(C)cc2)cc1 (configuration not stated) | n | x | n | n | n | n
O=C(Nc1cccc(Cl)c1N1CCOCC1)c1cccs1 | 91 | n | n | n | n | n
COC(=O)/C(=N/Nc1ccccc1)N1CCCc2ccccc21 | x | n | n | n | x | x
Cc1cccc(C(=O)NC(=S)NNC(=O)c2cccs2)c1 | 98.7 | n | u | 88.2 | n | n
CCCN1CCC(NC(=O)C2CCCCC2C(=O)O)CC1 (configuration not stated) | n | n | n | n | n | n
CCOc1cc(CNn2cn[nH]c2=S)cc(Cl)c1OCc1ccccc1F | 90 | n | n | n | n | n
N#CC(C#N)=CNc1cccnc1 | n | n | n | n | n | n
CCCC1=C(C(=O)OCC)C(c2ccc(N(C)C)cc2)n2ncnc2N1 (configuration not stated) | 98 | n | n | n | n | n
COc1ccc2[nH]c3c(N4CCc5ccccc5C4)ncnc3c2c1 | n | n | n | n | 64 | n
CC(=O)c1ccc(NC(=O)c2ccc(C)c(Br)c2)cc1 | n | n | n | n | 56 | n
COc1cc(SC)ccc1C(=O)NCCOc1ccc(F)cc1 | n | n | n | n | 67.9 | n
CCOc1ccc(-c2nnc(SCc3nc4ccccc4[nH]3)n2N)cc1 | n | n | n | 76 | 63 | n
Cc1ccc(NCC(=O)N/N=C/c2ccc(OC(=O)c3ccco3)cc2)cc1 | 99 | n | n | n | n | n
Cc1nn(CCCC(=O)NCc2ccc(F)cc2)c(=O)c2nccn12 | n | n | n | n | n | n
CN(C)c1ccc(NC(=O)N2CCOCC2)cc1 | 99 | n | n | n | n | n
CC(C)C(NC(=O)c1ccccc1F)C(=O)NCCCn1ccnc1 (configuration not stated) | n | x | x | x | x | x
CCn1c2ccccc2c2cc(/C=N/n3cn[nH]c3=S)ccc21 | 98 | n | n | n | n | n
C=CCCCCCCCC(=O)OC | n | n | n | n | n | n
SMILES | ALR H2O2 inh | HCV core dimer | AI-2 QS mod | PHOSPHO1 inh | HSF1 activator | HSF1 inhib
Cc1ccc2c(CC(=O)N(C)c3c(N)n(Cc4ccccc4)c(=O)[nH]c3=O)coc2c1 | n | n | n | x | n | n
Oc1ccccc1/C=N/Nc1ncc(Br)cn1 | n | n | n | n | u | n
O=[N+]([O-])c1ccc(O)c2ncccc12 | x | n | u | n | n | -54.8
CCCn1c(-c2ccc(F)cc2)n[nH]c1=S | n | n | n | 91 | n | n
Cn1cnnc1SCC(=O)NCCc1ccc(Cl)cc1Cl | n | n | n | n | n | n
CC(=O)Nc1ccc(NC(=O)c2ccnn2C)cc1 | n | n | n | x | n | n
O=c1[nH]c(O)c(C=Nc2ccc(Cl)cc2Cl)c(=O)[nH]1 | x | x | n | n | n | n
Cc1cccnc1NC(=O)c1ccc(NS(=O)(=O)/C=C/c2ccccc2)cc1 | n | n | n | x | n | n
COCCNC(=O)CCn1nc(-c2ccc(C)cc2)ccc1=O | x | n | n | n | n | n
CCN1/C(=C(\O)c2ccccc2)C(=O)c2ccccc2S1(=O)=O | n | n | n | n | n | -70
CC(=O)CSc1ccc(-c2nc3cc(C)c(C)cc3[nH]2)cn1 | x | n | n | n | n | n
S=c1[nH]nc(CSc2nc3ccccc3s2)n1Cc1ccccc1 | n | n | n | 98 | n | n
COC(=O)c1c(N2C(=O)[C@H]3[C@@H](C2=O)[C@]2(C(=O)Nc4c(C)cccc42)N2CCC[C@@H]32)sc(C)c1C | n | n | n | n | n | -73.8
O=C(Nc1nc(-c2ccccn2)cs1)c1cc(Cl)ccc1[N+](=O)[O-] | n | n | n | n | 70 | n
O=C(Nc1cccc(S(=O)(=O)N2CCCCC2)c1)c1ccc([N+](=O)[O-])o1 | n | n | n | n | 74 | n
COc1ccc(SCC(=O)c2cc(C)c(OC(=S)N(C)C)c(C)c2)cc1 | 92 | n | n | n | n | n
CN(C)S(=O)(=O)c1cccc(NC(=S)NCCCn2ccnc2)c1 | n | n | n | n | n | n
O=C(NCc1nnc(SCC(=O)N2CCCC2)o1)c1cccc(C(F)(F)F)c1 | n | n | n | n | n | n
COCCn1cnnc1SCC(=O)Nc1cc(C)on1 | n | x | x | x | x | x
COc1ccccc1/C=C1/SC(=S)N(C(C)C(=O)NC2C=CS(=O)(=O)C2)C1=O (configuration not stated) | n | n | n | n | 64 | n
O=C1Nc2ccccc2Nc2ccccc21 | n | n | n | n | n | n
